Compounds with a hit are over-represented: about 1.7% of the library has one in this group of screens.
CAL PDZ FP-1 = blocks peptide binding to human CAL PDZ domain | Q9HD26 | purified CAL PDZ, TMR-peptide fluorescence polarization, 1 h | inhibition, % at 20 µM | hit rate 0.02% among 330,000;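 active = highest replicate inhibition of at least 40%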;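 also: plate controls were DMSO neutral control wells for no effect and unlabeled competitor peptide control wells for full effect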
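Control set: unlabelled peptide and DMSO controls / Material: purified CerCALP PDZ construct / Timing: 1 h incubation at room temperature before polarization reading / Doses: 20 µM, one dose / Detection: fluorescence polarization (mP)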
CAL PDZ FP-2 = inhibitors of human CAL PDZ peptide binding; hit rate 0.92% among 300,000; inhibition, % at 24.9 µM; Q9HD26; purified CAL PDZ, TMR-peptide fluorescence polarization, 1 h;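 active = mean inhibition of at least 30% with at least half of replicates also reaching 30%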;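 also: 0% = DMSO neutral control and 100% = excess unlabeled competitor peptide PRC23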
AI-2 QS mod = Vibrio harveyi AI-2 quorum sensing modulation. Vibrio harveyi JMH597 AI-2 luminescence/OD600 ratio, 9 h; active compounds read low; strain lacks LuxN and CqsS sensors; 0 = neutral-control median. activity change, % at 7.5 µM. hit rate 0.4% among 300,000; in the data active = activity change below about -75%, passing the limit was not always enough;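 also: luminescence divided by OD600 gain over 9 h not by final OD600 alone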
ARNT TACC3 PPI = disruptors of human ARNT/TACC3 interaction | AlphaScreen His-ARNT PAS-B/GST-TACC3 binding, luminescence; TACC3 fragment carries E629A point mutation | inhibition, % at 9.99 µM | AID 623870 | Q9Y6A5 | hit rate 0.66% among 390,000;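 active = mean inhibition of replicates at least 50% and at least half of replicates each reaching 50%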;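 also: 0% = complete ARNT plus TACC3 wells and 100% = ARNT alone without TACC3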
Rce1 inh = blocks yeast Ras-converting enzyme; hit rate 0.27% among 290,000; yeast membranes, quenched prenylated peptide cleavage fluorescence; Q03530; AID 2563; calls only;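 active = fall in fluorescence gain of 50% or more versus controls, with final raw signal at or below 3038400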;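 also: plate controls were neutral control wells for no effect and wells lacking membranes for full effect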
Target sequence (Q03530 whole entry, looked up): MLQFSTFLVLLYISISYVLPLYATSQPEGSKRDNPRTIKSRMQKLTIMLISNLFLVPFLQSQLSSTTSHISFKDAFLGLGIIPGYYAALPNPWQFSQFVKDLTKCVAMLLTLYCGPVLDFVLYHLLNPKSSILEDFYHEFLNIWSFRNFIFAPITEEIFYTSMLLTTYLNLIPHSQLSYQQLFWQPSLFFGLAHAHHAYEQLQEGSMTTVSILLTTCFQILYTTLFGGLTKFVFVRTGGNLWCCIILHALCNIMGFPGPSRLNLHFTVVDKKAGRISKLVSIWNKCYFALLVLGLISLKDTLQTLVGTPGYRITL
Numbers without * were called inactive; i = inactive; · = not tested or not shown; + = active, no number; ! = a repeat was not active.

SMILES	CAL PDZ FP-1	CAL PDZ FP-2	AI-2 QS mod	ARNT TACC3 PPI	Rce1 inh
Cc1ccc(NC(=O)CN2CCC(NC(=O)c3cccc(F)c3)CC2)cc1C	-1	-2	-5	-8	i
CCc1ccc(OCC(=O)N/N=C(\C)c2ccc(O)cc2O)cc1	-1	3	-78*	2	i
O=C(CCc1ccccc1)NC(c1cccs1)c1cc(Cl)c2cccnc2c1O (centres undefined)	-2	-1	46	-5	i
COc1cccc(-c2cc(C(F)(F)F)n3ncc(S(=O)(=O)c4ccccc4)c3n2)c1	0	-2	17	-19	+
COc1ccc(OC)c(N(CC(=O)N2CCCC2)S(=O)(=O)c2ccccc2)c1	0	-7	·	11	·
O=C(CSc1ncnc2ccccc12)NCCc1ccccc1	11	45*	10	-2	i
Nc1cc(=O)[nH]c(=O)n1Cc1ccccc1	-1	0	9	-2	i
COc1ccc(C2CC2C(=O)c2ccccn2)cc1 (centres undefined)	0	-1	-7	-6	i
O=C(O)C1CC=CCC1C(=O)NCCc1csc(-c2ccccc2)n1 (centres undefined)	-1	-2	18	-12	i
COc1ccc(/C=N/NC(=O)CNC(=O)c2ccncc2)cc1OC	-1	55*	11	0	i
CC(=O)OC1CCC2(C)C(COc3ccc4ccc(=O)oc4c3)C(C)(O)CCC2C1(C)C (centres undefined)	-1	-3	17	·	+
O=C(NCCS(=O)(=O)NC1CCCC1)c1ccc(F)cc1	1	-5	6	1	i
CN(C)c1cccc(C(=O)NNC(=O)/C=C/c2cccs2)c1	1	77*	·	-1	·
COc1cc(/C=N/Nc2ccc(Cl)c(C(=O)O)c2)ccc1OC(=O)c1ccccc1F	-1	42*	3	10	i
Cc1ccc(OCc2cc(C(=O)NC(C)Cc3cccnc3)no2)cc1C (centres undefined)	-1	-1	38	2	i
O=C1C2C3CCC(C3)C2C(=O)N1c1ccc2ccccc2c1 (centres undefined)	-1	62*	7	-13	i
COc1cccc(N2CC(C(=O)Nc3nnc(SCC(=O)N4CCCC4)s3)CC2=O)c1 (centres undefined)	-3	-1	14	3	i
COc1ccc(O)c(/C=N/n2c(-c3ccco3)csc2=Nc2cccnc2)c1	-2	-2	6	62*	i
Cc1ccc(S(=O)(=O)N(C)C)cc1-n1c(SCC(=O)N(C)C)nc2ccccc2c1=O	-1	-2	-4	-6	i
Cc1cccc(NC(=O)c2ccc([N+](=O)[O-])s2)c1C	-2	47*	62	1	i
Cc1ccc(C(=O)c2c3ccc(C(F)(F)F)cc3nn2CCC(N)=O)cc1	1	1	2	-6	+
CC(C)Cc1nnc(NC(=O)CCC(=O)N2CCOCC2)s1	0	0	13	-1	i
O=C(CCl)Nc1ccc(S(=O)(=O)Nc2nccs2)cc1	0	-4	-26	-5	i
COc1ccc(OC)c2sc(N3CCCCC3)nc12	-1	-6	9	2	i
O=C(COC(=O)c1ccc[nH]c1=O)Nc1cc(S(=O)(=O)N2CCCCC2)ccc1Cl	-3	4	13	-17	i
SMILES	CAL PDZ FP-1	CAL PDZ FP-2	AI-2 QS mod	ARNT TACC3 PPI	Rce1 inh
O=C(CCN1C(=O)/C(=C/c2cccs2)SC1=S)N1CCCCC1	-1	85*	13	-13	i
Cc1cccnc1NC(=O)c1ccc([N+](=O)[O-])o1	0	·	5	-1	i
CCOC(=O)CNC(=O)CCCCCC(=O)NCC(=O)OCC	-3	2	11	3	i
COc1ccc(NC(=O)N[C@@H]2CC[C@@H](CCn3cc(-c4ccccn4)nn3)O[C@H]2CO)cc1	·	·	·	61*	·
Cc1nnn(-c2nonc2N)c1C(=O)N/N=C/c1cccc2ccccc12	-3	-2	-2	·	+
Cc1noc(C)c1CSCC(=O)Nc1nc2ccccc2s1	-3	-1	2	-4	i
CC(C)CC(NC(=O)OC(C)(C)C)c1cn([C@@H](Cc2cc3ccccc3[nH]2)C(=O)N2CCN(C(=O)OC(C)(C)C)CC2)nn1 (some centres undefined)	-1	-7	82	3	i
COc1cnc(-c2ccccn2)nc1Oc1ccc(Cl)c2ccccc12	-2	-4	25	17*	i
O=C(Oc1cccc2cccnc12)c1ccc(Br)o1	-2	·	-5	7	i
CC(CN1CCCC1)OC(=O)Cc1ccc(Cl)cc1 (centres undefined)	1	-1	30	-5	i
COc1ccc(CC(=O)NCc2nc(-c3ccccc3)no2)cc1	-1	1	-77*	10	i
Cc1ccccc1NC(=O)CN1C(=O)CSc2ccccc21	0	38*	2	-9	i
Cc1nc2c(C)cccn2c(=O)c1NC(=O)COc1ccccc1	-4	8	242	3	+
COCCn1c(C)cc(C(=O)COc2ccc(N(C)S(=O)(=O)c3ccc(C)cc3)cc2)c1C	0	·	·	9	·
O=S(=O)(Nc1cccc2ccccc12)N1CCCC1	0	-2	17	-4	+
Cc1cc(CN(C)C(=O)C2CCC(=O)N(CCc3cccc(F)c3)C2)on1 (centres undefined)	0	59*	5	-9	i
O=C(CN1CC(c2ccccc2)CC1=O)N/N=C/c1cc(Br)ccc1O (centres undefined)	-3	-4	-28	48*	i
COCc1c(C(=O)N/N=C\c2ccccn2)nnn1-c1nonc1N	0	3	28	74*	i
CC(=O)Nc1ccc(NC2=C(Cl)C(=O)c3ccccc3C2=O)cc1	·	·	20	·	i
CCOc1ccccc1NC(=O)CN1C(=O)COc2ccc(Cl)cc21	-1	·	24	-7	i
Cc1ccc(S(=O)(=O)Nc2ccc3c(c2)C(=O)N([C@H](C)CO)C[C@@H](C)[C@@H](CN(C)Cc2ccc(-c4ccccc4)cc2)O3)cc1	·	·	·	-5	·
Cc1ccc(/C=C2/CNC/C(=C/c3ccc(C)cc3)C2=O)cc1	0	39*	·	-8	·
Cc1cc(C)cc(-n2ncc3c2CCCC3NC(=O)C2CCC2)c1 (centres undefined)	-1	53*	30	-2	i
Cc1nc(-c2ccc(Cl)cc2)sc1C1(C)CC(c2ccccc2Br)=NO1 (centres undefined)	-1	-4	13	-7	+
O=C1NC2(C=Cc3c(ccc4ccccc34)O2)Oc2ccccc21 (centres undefined)	-1	2	8	-5	+
SMILES	CAL PDZ FP-1	CAL PDZ FP-2	AI-2 QS mod	ARNT TACC3 PPI	Rce1 inh
CCCCCCOC(=O)c1ccc(OC(=O)c2cccnc2)cc1	0	-4	-34	-1	i
O=C(N1CCN(c2ccccc2)CC1)C1(c2cccs2)CCOCC1	-1	-4	28	-3	i
C/C(CC(=O)Nc1ccc(Cl)cc1Cl)=N\NC(=O)C(=O)N1CCCC1	-2	-2	24	-8	i
C=CC(=O)NCc1ccc(-c2csnn2)cc1	1	57*	16	-10	i
CCc1ccc(OCC(=O)N/N=C(\C)c2ccc3c(c2)OCCO3)cc1	-2	-3	23	-5	i
Nc1c(Cl)ncnc1N/N=C/c1ccc2ccccc2n1	-1	2	·	64*	·

High-throughput results deposited in PubChem by Broad Institute.
